Experimental findings from ChEMBL document CHEMBL4002602, “Design, Synthesis of Novel, Potent, Selective, Orally Bioavailable Adenosine A2A Receptor Antagonists and Their Biological Evaluation” (J Med Chem, 2017) are described below.

Usually AUC(0-t) stands for exposure summed from dosing to a finite time, without extrapolation to infinity. Low readings indicate less exposure, high ones more exposure. One may read the IC50 as the concentration at which inhibition is half-maximal. As usually defined, the Papp A→B is how fast a substance crosses the layer from the apical side. As usually defined, the half-life is how long it takes for the measured level to halve. Low values mean fast loss, high ones slow loss. Usually Ki stands for a measure of affinity in units of concentration, obtained from inhibition or displacement. The term inhibition denotes the share of the control response that was lost under treatment. Low readings indicate a response near the control, high ones a response far below the control.

Activity calls are given as the source filed them. No cut-off for these calls is given here. Some results are limits rather than exact numbers.

The nature of series [1]: AUC (0 to t) in Wistar rat brain at 10 mg/kg administered through oral gavage by LC/MS/MS analysis. The series is classed as ADME, organism-based. Summed up: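 Male Wistar rats (230 ± 15 g), fasted overnight, given an oral suspension (1% Tween 80, 0.5% NaCMC; 1 mg/mL, 10 mL/kg). Blood and brain were collected discretely at 0.5, 2, 4 and 8 h. Brain was washed in PBS pH 7.4, weighed and homogenized, then acetonitrile-precipitated with internal standard. LC/MS/MS against standards in blank brain homogenate; n=4.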

In series [2] the test system is Rattus norvegicus. Nature of the series: Neuroprotective activity in 6-OHDA-lesioned Wistar rat model of parkinson disease assessed as increase in L-DOPA induced contralateral rotations at 100 mg/kg, po pretreated for 30 mins followed by benserazide addition and subsequent L-DOPA stimulation for 30 mins measured up to 2 hrs. The series is classed as functional, organism-based. Summed up:
(§1)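 Male Wistar rats (295–305 g) anesthetized with ketamine/xylazine and given desipramine 10 mg/kg i.p. 30 min before 6-OHDA lesioning. At two weeks, rats were screened with apomorphine 0.05 mg/kg i.p. and kept only if they made ≥100 rotations in 1 h. Compound (30 or 100 mg/kg p.o., in 1% Tween 80/0.5% MC) was given 30 min before benserazide. L-DOPA 4 mg/kg i.p. followed 30 min later. Contralateral rotations counted over 2 h; one-way ANOVA with Dunnett's test.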

For a further series, the target named is CYP1A2 (Homo sapiens, UniProt P05177). In words: Inhibition of CYP1A2 in human liver microsomes at 5 to 25 uM using phenacetin as substrate preincubated for 5 mins with substrate followed by NADPH addition measured after 10 mins by LC-MS/MS analysis. The note with it: human liver microsomes, probe phenacetin. The series is classed as ADME. (Liver microsomes are a subcellular fraction often used to study metabolism.)
Sequence of CYP1A2 (P05177 whole entry): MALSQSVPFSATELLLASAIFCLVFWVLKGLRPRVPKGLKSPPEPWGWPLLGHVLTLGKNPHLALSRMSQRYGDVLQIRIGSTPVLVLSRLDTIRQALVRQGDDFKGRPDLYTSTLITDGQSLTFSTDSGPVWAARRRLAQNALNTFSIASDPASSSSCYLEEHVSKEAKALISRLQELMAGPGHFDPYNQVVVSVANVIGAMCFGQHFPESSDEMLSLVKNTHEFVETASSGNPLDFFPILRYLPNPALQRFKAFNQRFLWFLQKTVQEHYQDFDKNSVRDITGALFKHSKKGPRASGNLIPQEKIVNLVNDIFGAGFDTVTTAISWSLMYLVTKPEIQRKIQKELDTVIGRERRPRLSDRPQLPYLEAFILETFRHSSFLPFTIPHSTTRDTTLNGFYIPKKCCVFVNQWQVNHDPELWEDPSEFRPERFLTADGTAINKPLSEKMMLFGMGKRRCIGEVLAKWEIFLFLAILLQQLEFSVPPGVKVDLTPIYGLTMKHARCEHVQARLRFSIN

Another series deals with CYP2C9 (Homo sapiens, UniProt P11712). In words: Inhibition of CYP2C9 in human liver microsomes at 5 to 25 uM using diclofenac as substrate preincubated for 5 mins with substrate followed by NADPH addition measured after 10 mins by LC-MS/MS analysis. The following applies: human liver microsomes, probe diclofenac. The series is classed as ADME.
Sequence of CYP2C9 (P11712 whole entry): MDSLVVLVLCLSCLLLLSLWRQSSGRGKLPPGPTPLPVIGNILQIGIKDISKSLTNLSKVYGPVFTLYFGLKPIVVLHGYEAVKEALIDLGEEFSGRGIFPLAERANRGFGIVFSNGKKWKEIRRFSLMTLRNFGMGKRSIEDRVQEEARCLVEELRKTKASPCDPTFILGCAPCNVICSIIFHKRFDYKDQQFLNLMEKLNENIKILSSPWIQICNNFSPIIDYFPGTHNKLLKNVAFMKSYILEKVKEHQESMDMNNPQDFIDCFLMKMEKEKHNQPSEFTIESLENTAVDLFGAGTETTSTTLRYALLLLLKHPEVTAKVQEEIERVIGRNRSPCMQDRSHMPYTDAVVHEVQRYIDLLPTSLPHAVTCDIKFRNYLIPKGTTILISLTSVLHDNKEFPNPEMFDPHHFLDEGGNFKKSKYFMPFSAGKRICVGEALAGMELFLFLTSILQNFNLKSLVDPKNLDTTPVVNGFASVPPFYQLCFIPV
Series [3] in a line: Apparent permeability across apical to basolateral side in human Caco2 cells at 5 uM after 90 mins. The note with it: Caco-2. The series is classed as ADME, cell-based.
Series [4] is described as follows: AUC (0 to t) in Wistar rat plasma at 10 mg/kg administered through oral gavage by LC/MS/MS analysis. The series is classed as ADME, organism-based.
Series [5] addresses T1, Adenosine receptor A1 (Homo sapiens) (UniProt P30542).
T1 sequence (whole entry): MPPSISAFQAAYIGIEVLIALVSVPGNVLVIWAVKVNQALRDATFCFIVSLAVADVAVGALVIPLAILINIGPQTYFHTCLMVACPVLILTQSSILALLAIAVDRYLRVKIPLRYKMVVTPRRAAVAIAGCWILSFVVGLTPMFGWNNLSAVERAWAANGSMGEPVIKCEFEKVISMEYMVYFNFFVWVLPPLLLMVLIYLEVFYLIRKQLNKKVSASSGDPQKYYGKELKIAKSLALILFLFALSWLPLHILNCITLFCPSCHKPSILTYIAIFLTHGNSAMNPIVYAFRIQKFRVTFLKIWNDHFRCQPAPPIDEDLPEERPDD
Nature of the series: Antagonist activity at human adenosine A1 receptor expressed in HEK293 cell membranes assessed as decrease in CPA/forskolin-induced cAMP level at 30 uM pretreated for 15 mins followed by agonist addition for 15 mins and subsequent forskolin stimulation measured after 30 mins. The series is classed as functional, cell-based. The essentials:
(§2)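 Whole HEK-A1 cells were seeded overnight and then pretreated with 1 U/ml ADA for 90 min at 37 °C and 5% CO2. Compound was added for 15 min, then 1 nM CPA for 15 min, then forskolin for 30 min, at room temperature in incomplete DMEM with ADA and 20 μM rolipram. cAMP was read by HTRF (620/665 nm). Compounds ran at 12 concentrations in triplicate, with 10 or 30 μM as the top concentration.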

Series [6] can be described thus: Half-life in rat hepatocytes at 1 uM by LC-MS/MS analysis. The series is classed as ADME, cell-based, Hepatocyte.
A further series has as its system HepG2. In words: Cytotoxicity against human HepG2 cells. The series is classed as cell-based.
Series [7] in a line: Protein binding in rat serum at 1 uM after 6 hrs by HT dialysis method. The series is classed as ADME, cell-free. The note with it: read-out: PB (converted).
Series [8] concerns Rattus norvegicus. Nature of the series: Neuroprotective activity in po dosed 6-OHDA-lesioned Wistar rat model of parkinson disease assessed as increase in L-DOPA induced contralateral rotations pretreated for 30 mins followed by benserazide addition and subsequent L-DOPA stimulation for 30 mins measured at 60 mins post dose. The series is classed as functional, organism-based. Summed up:
as §1

For another series, the target named is T2, Adenosine receptor A1 (Homo sapiens, UniProt P30542).
T2 sequence (P30542 whole entry): T1 sequence (whole entry)
Nature of the series: Antagonist activity at human adenosine A1 receptor expressed in HEK293 cell membranes assessed as decrease in CPA/forskolin-induced cAMP level pretreated for 15 mins followed by agonist addition for 15 mins and subsequent forskolin stimulation measured after 30 mins. The series is classed as functional, cell-based. Summed up:
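HTRF cAMP assay in overnight-seeded HEK cells expressing human A1, A2A or A2B, pretreated with ADA 1 U/ml for 90 min at 37 °C. Cells were given compound at increasing concentrations for 15 min, then agonist at room temperature in incomplete DMEM with ADA: CPA 1 nM, 15 min (A1); CGS-21680 10 nM, 30 min (A2A); NECA 70 nM, 15 min (A2B). Rolipram 20 μM for A1 and A2A; forskolin 30 min for A1 only. 12 concentrations, triplicates; IC50/Ki by curve fitting.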
(In general: Cyclic AMP is a second messenger, typically raised through Gs and lowered through Gi signalling.)

For another series, the target named is hERG (KCNH2) (Homo sapiens, UniProt Q12809). Nature of the series: Inhibition of [3H]-astemizole binding to human ERG at 3 uM after 2 hrs by liquid scintillation counting method relative to control. The note with it: probe [3H]-astemizole.
Sequence of hERG (KCNH2) (Q12809 whole entry): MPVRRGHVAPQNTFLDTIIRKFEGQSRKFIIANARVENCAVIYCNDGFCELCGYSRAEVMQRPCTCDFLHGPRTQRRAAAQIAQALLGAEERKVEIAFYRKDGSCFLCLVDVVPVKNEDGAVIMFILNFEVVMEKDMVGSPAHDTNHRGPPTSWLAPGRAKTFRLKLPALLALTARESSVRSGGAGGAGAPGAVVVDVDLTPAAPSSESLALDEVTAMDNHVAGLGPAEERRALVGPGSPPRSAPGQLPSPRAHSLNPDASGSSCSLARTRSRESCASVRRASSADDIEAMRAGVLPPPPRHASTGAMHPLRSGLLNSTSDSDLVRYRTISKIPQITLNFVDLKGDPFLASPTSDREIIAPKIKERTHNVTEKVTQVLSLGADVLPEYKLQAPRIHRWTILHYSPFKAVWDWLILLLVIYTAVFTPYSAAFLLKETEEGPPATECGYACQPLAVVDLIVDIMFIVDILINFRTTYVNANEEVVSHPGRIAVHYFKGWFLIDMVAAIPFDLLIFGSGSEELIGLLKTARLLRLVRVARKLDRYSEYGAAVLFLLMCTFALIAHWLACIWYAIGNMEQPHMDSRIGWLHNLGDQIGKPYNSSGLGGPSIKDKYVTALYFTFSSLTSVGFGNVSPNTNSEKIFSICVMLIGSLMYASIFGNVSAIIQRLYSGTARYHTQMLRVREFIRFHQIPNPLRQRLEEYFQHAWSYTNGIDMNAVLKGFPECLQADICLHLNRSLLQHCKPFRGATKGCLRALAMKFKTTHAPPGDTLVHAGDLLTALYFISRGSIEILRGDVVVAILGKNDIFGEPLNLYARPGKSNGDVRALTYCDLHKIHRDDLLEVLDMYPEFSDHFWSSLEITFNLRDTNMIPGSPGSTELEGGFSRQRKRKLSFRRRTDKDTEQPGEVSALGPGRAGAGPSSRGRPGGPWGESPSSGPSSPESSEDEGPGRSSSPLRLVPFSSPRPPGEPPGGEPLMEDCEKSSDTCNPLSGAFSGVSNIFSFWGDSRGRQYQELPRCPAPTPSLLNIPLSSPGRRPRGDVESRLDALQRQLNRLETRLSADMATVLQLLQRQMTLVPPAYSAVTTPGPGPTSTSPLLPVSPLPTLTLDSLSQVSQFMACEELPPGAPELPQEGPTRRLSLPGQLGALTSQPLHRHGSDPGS
Series [9] deals with T3, Adenosine receptor A2b (Homo sapiens) (UniProt P29275).
T3 sequence (whole entry): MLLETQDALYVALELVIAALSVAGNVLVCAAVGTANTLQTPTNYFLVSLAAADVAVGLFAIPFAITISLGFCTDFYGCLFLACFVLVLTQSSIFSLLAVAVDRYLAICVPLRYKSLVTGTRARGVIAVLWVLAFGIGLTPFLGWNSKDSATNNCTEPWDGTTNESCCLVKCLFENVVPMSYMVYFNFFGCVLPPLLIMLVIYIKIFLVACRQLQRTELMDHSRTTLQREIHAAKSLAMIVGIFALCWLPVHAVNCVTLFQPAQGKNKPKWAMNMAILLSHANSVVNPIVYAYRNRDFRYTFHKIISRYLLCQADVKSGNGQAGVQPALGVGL
In words: Antagonist activity at human adenosine A2B receptor expressed in HEK293 cell membranes assessed as decrease in NECA/forskolin-induced cAMP level at 10 uM pretreated for 15 mins followed by agonist addition for 15 mins and subsequent forskolin stimulation measured after 30 mins. The series is classed as functional, cell-based. The essentials:
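Whole HEK-A2B cells were seeded overnight and then pretreated with 1 U/ml ADA for 90 min at 37 °C and 5% CO2. Compound was added for 15 min, then 70 nM NECA for 15 min, at room temperature with mixing in incomplete DMEM with ADA. cAMP was read by HTRF (620/665 nm). Compounds ran at 12 concentrations in triplicate, with 10 μM as the highest tested concentration.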

The target in series [10] is T1, Adenosine receptor A1 (Homo sapiens). In words: Antagonist activity at human adenosine A1 receptor expressed in HEK293 cell membranes assessed as decrease in CPA/forskolin-induced cAMP level at 10 uM pretreated for 15 mins followed by agonist addition for 15 mins and subsequent forskolin stimulation measured after 30 mins. The series is classed as functional, cell-based. Summed up:
as §2

Series [11] can be described thus: Metabolic stability in rat hepatocytes at 1 uM after 3 to 30 mins by LC-MS/MS analysis. The series is classed as ADME, cell-based, Hepatocyte.

For the compound `CCN(CC)C1CCC(C)(C(=O)Nc2nc3c(OC)ccc(N4CCOCC4)c3s2)CC1` (stereo unspecified), the AUC(0-t) in series [1] stood at 1.1 µM·h; in series [4], 4.7 µM·h. In addition, the outcome in the series on Rattus norvegicus [2] was Active. The IC50 at 10 min against CYP1A2 and on CYP2C9 was greater than 50 µM throughout. Besides, the Papp A→B at 1.5 h, 5 µM in series [3] worked out at 3.7 ×10⁻⁶ cm/s. In addition, the result in [5] was inactive. The same compound displayed a half-life at 1 µM in series [6] greater than 1 h. Also, the IC50 in the series with HepG2 was greater than 100 µM. Moreover, the fraction unbound at 6 h, 1 µM in [7] was 0.24. Also, the Activity result with Rattus norvegicus [8] was “Dose-dependent effect”.

On to `COc1ccc(N2CCOCC2)c2sc(NC(=O)C3(C)CCC(C)(O)CC3)nc12` (stereo unspecified), for which the IC50 at 10 min at CYP1A2 and at CYP2C9 was greater than 25 µM throughout. Besides, the Papp A→B at 1.5 h, 5 µM in series [3] was found to be 12.2 ×10⁻⁶ cm/s. For the same compound, the result in [5] was inactive. The compound further showed a half-life at 1 µM in series [6] greater than 1 h. In the series on HepG2, this compound registered an IC50 greater than 100 µM. Further, the fraction unbound at 6 h, 1 µM in [7] was 0.13.

For `COc1ccc(N2CCOCC2)c2sc(NC(=O)C(C)(C)Oc3ccc(F)cc3)nc12`, the Ki at Adenosine receptor A1 was found to be 2 µM. The compound further displayed an inhibition at 2 h, 3 µM on hERG (KCNH2) of less than 5%. For the same compound, in [9], the result was inactive.

With `COc1ccc(N2CCOCC2)c2sc(NC(=O)C(C)(C)Oc3ccc(F)c(F)c3)nc12`, the outcome in [10] and in series [9] was inactive. For the same compound, on hERG (KCNH2), the inhibition at 2 h, 3 µM is less than 5%.

For `COc1cnc(N2CCOCC2)c2sc(NC(=O)C(C)(C)Oc3ccc(F)cc3)nc12`, the Stability result in series [11] is recorded as “Stable”. In addition, the result in [10] was inactive.
